Source: publication PMC9056854 (RSC Advances, 2020)

Test: Thermal denaturation study
Assay type: physicochemical
Details: 3 μM duplex, 10 mM sodium phosphate (pH 7.0), 100 mM NaCl; relative to siRNA 1
Summary of the method: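 UV melting of duplexes at 3 μM in 10 mM sodium phosphate (pH 7.0) with 100 mM NaCl, heated at 0.5 °C min−1. ΔTm is the Tm of the peptide-conjugated duplex minus the Tm of the unmodified duplex.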

Substance | ΔTm [Tm(siRNAmod) − Tm(siRNAunmod)]
5′-GGCCUUUCACUACUCCUACTTR^E-R8A7-3′ [siRNA 3] | +0.5 °C
5′-GGCCUUUCACUACUCCUACTTR^E-R8G7-3′ [siRNA 2] | +0.9 °C
